Assay results as given in ChEMBL document CHEMBL4334424, “The winding road of the uvaretin class of natural products: from total synthesis to bioactive agent discovery” (Medchemcomm, 2019).

Key:
[1] = tested on: REH; experiment: Cytotoxicity against human REH cells assessed as cell viability at 5 uM incubated for 72 hrs by alamar blue assay (reference value: 0 %); type: functional; details: read-out: Activity
Procedure, shortened: (§1)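 Combination assay in 96-well plates with 100 μL final volume and 1% DMSO. Two test-compound concentrations were crossed with five 6TP concentrations, then cells were added (4000/well adherent, 7000/well suspension). Plates ran 72 h at 37 °C, 5% CO2, with Alamar Blue viability read-out and ≥3 independent experiments. Combination index was calculated by the Chou–Talalay method.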

[2] = tested on: REH; experiment: Cytotoxicity against human REH cells assessed as combinational index at 5 uM incubated for 72 hrs in presence of 25 uM 6TP by alamar blue assay; type: functional; procedure, shortened: as §1
[3] = tested on: HCT-116; experiment: Cytotoxicity against human HCT116 cells assessed as reduction in cell viability incubated for 72 hrs by alamar blue assay; type: functional, cell-based; details: HCT-116, 72 h
Procedure, shortened: (§2)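 Adherent cells were seeded at 1500 cells/well in 384-well plates and allowed 2–3 h to attach. Compounds in DMSO, diluted in media over 31.6 nM–200 μM, were tested in triplicate for 72 h continuous exposure at 37 °C, 5% CO2. Alamar Blue was added for the final 3 h and fluorescence read (ex 560/em 590 nm). IC50 was fitted from ≥3 independent experiments.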

[4] = tested on: MIA PaCa-2; experiment: Cytotoxicity against human MIAPaCa2 cells assessed as cell viability at 2.5 uM incubated for 72 hrs in presence of 100 uM 6TP by alamar blue assay (reference value: 30.7 %); type: functional; procedure, shortened: as §1
[5] = tested on: A549; experiment: Cytotoxicity against human A549 cells assessed as reduction in cell viability incubated for 72 hrs by alamar blue assay; type: functional, cell-based; details: A549, 72 h; procedure, shortened: as §2
[6] = tested on: MIA PaCa-2; experiment: Cytotoxicity against human MIAPaCa2 cells assessed as cell viability at 5 uM incubated for 72 hrs by alamar blue assay (reference value: 0 %); type: functional; details: MIA PaCa-2, 72 h, read-out: Activity; procedure, shortened: as §1
[7] = tested on: REH; experiment: Cytotoxicity against human REH cells assessed as cell viability at 5 uM incubated for 72 hrs in presence of 50 uM 6TP by alamar blue assay (reference value: 21.9 %); type: functional; procedure, shortened: as §1
[8] = tested on: MIA PaCa-2; experiment: Cytotoxicity against human MIAPaCa2 cells assessed as combinational index at 5 uM incubated for 72 hrs in presence of 50 uM 6TP by alamar blue assay; type: functional; procedure, shortened: as §1
[9] = tested on: MIA PaCa-2; experiment: Cytotoxicity against human MIAPaCa2 cells assessed as combinational index at 2.5 uM incubated for 72 hrs in presence of 100 uM 6TP by alamar blue assay; type: functional; procedure, shortened: as §1
[10] = tested on: MIA PaCa-2; experiment: Cytotoxicity against human MIAPaCa2 cells assessed as combinational index at 5 uM incubated for 72 hrs in presence of 25 uM 6TP by alamar blue assay; type: functional; procedure, shortened: as §1
[11] = tested on: REH; experiment: Cytotoxicity against human REH cells assessed as combinational index at 2.5 uM incubated for 72 hrs in presence of 50 uM 6TP by alamar blue assay; type: functional; procedure, shortened: as §1
[12] = tested on: MIA PaCa-2; experiment: Cytotoxicity against human MIAPaCa2 cells assessed as combinational index at 2.5 uM incubated for 72 hrs in presence of 25 uM 6TP by alamar blue assay; type: functional; procedure, shortened: as §1
[13] = tested on: REH; experiment: Cytotoxicity against human REH cells assessed as cell viability at 2.5 uM incubated for 72 hrs in presence of 50 uM 6TP by alamar blue assay (reference value: 21.9 %); type: functional; procedure, shortened: as §1
[14] = tested on: MIA PaCa-2; experiment: Cytotoxicity against human MIAPaCa2 cells assessed as cell viability at 2.5 uM incubated for 72 hrs in presence of 10 uM 6TP by alamar blue assay (reference value: 6.9 %); type: functional; procedure, shortened: as §1
[15] = tested on: MIA PaCa-2; experiment: Cytotoxicity against human MIAPaCa2 cells assessed as cell viability at 5 uM incubated for 72 hrs in presence of 100 uM 6TP by alamar blue assay (reference value: 30.7 %); type: functional; procedure, shortened: as §1
[16] = tested on: REH; experiment: Cytotoxicity against human REH cells assessed as cell viability at 5 uM incubated for 72 hrs in presence of 10 uM 6TP by alamar blue assay (reference value: 10.8 %); type: functional; procedure, shortened: as §1
[17] = tested on: MIA PaCa-2; experiment: Cytotoxicity against human MIAPaCa2 cells assessed as cell viability at 2.5 uM incubated for 72 hrs in presence of 25 uM 6TP by alamar blue assay (reference value: 6.4 %); type: functional; procedure, shortened: as §1
[18] = tested on: HeLa; experiment: Cytotoxicity against human HeLa cells assessed as reduction in cell viability incubated for 72 hrs by alamar blue assay; type: functional, cell-based; procedure, shortened: as §2
[19] = tested on: REH; experiment: Cytotoxicity against human REH cells assessed as combinational index at 2.5 uM incubated for 72 hrs in presence of 100 uM 6TP by alamar blue assay; type: functional; procedure, shortened: as §1
[20] = tested on: MIA PaCa-2; experiment: Cytotoxicity against human MIAPaCa2 cells assessed as cell viability at 2.5 uM incubated for 72 hrs in presence of 50 uM 6TP by alamar blue assay (reference value: 13.8 %); type: functional; procedure, shortened: as §1
[21] = tested on: MIA PaCa-2; experiment: Cytotoxicity against human MIAPaCa2 cells assessed as cell viability at 5 uM incubated for 72 hrs in presence of 50 uM 6TP by alamar blue assay (reference value: 13.8 %); type: functional; procedure, shortened: as §1
[22] = tested on: REH; experiment: Cytotoxicity against human REH cells assessed as reduction in cell viability incubated for 72 hrs by alamar blue assay; type: functional, cell-based
Procedure, shortened: (§3)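 Suspension cells (2200/well, 384-well) were added directly onto compound in media with no attachment period. Compounds spanned 31.6 nM–200 μM in triplicate, with 72 h exposure at 37 °C, 5% CO2. Alamar Blue was added for the last 3 h and fluorescence read (ex 560/em 590 nm). IC50 came from ≥3 independent experiments.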

[23] = tested on: MIA PaCa-2; experiment: Cytotoxicity against human MIAPaCa2 cells assessed as combinational index at 5 uM incubated for 72 hrs in presence of 200 uM 6TP by alamar blue assay; type: functional; procedure, shortened: as §1
[24] = tested on: REH; experiment: Cytotoxicity against human REH cells assessed as combinational index at 2.5 uM incubated for 72 hrs in presence of 25 uM 6TP by alamar blue assay; type: functional; procedure, shortened: as §1
[25] = tested on: REH; experiment: Cytotoxicity against human REH cells assessed as combinational index at 5 uM incubated for 72 hrs in presence of 100 uM 6TP by alamar blue assay; type: functional; procedure, shortened: as §1
[26] = tested on: REH; experiment: Cytotoxicity against human REH cells assessed as cell viability at 5 uM incubated for 72 hrs in presence of 100 uM 6TP by alamar blue assay (reference value: 49.5 %); type: functional; procedure, shortened: as §1
[27] = tested on: MIA PaCa-2; experiment: Cytotoxicity against human MIAPaCa2 cells assessed as combinational index at 5 uM incubated for 72 hrs in presence of 100 uM 6TP by alamar blue assay; type: functional; procedure, shortened: as §1
[28] = tested on: MIA PaCa-2; experiment: Cytotoxicity against human MIAPaCa2 cells assessed as reduction in cell viability incubated for 72 hrs by alamar blue assay; type: functional, cell-based; details: MIA PaCa-2, 72 h; procedure, shortened: as §2
[29] = tested on: REH; experiment: Cytotoxicity against human REH cells assessed as combinational index at 2.5 uM incubated for 72 hrs in presence of 200 uM 6TP by alamar blue assay; type: functional; procedure, shortened: as §1
[30] = tested on: MIA PaCa-2; experiment: Cytotoxicity against human MIAPaCa2 cells assessed as cell viability at 5 uM incubated for 72 hrs in presence of 25 uM 6TP by alamar blue assay (reference value: 6.4 %); type: functional; procedure, shortened: as §1
[31] = tested on: MIA PaCa-2; experiment: Cytotoxicity against human MIAPaCa2 cells assessed as cell viability at 2.5 uM incubated for 72 hrs by alamar blue assay (reference value: 0 %); type: functional; details: MIA PaCa-2, 72 h, read-out: Activity; procedure, shortened: as §1
[32] = tested on: REH; experiment: Cytotoxicity against human REH cells assessed as cell viability at 2.5 uM incubated for 72 hrs in presence of 100 uM 6TP by alamar blue assay (reference value: 49.5 %); type: functional; procedure, shortened: as §1
[33] = tested on: MIA PaCa-2; experiment: Cytotoxicity against human MIAPaCa2 cells assessed as combinational index at 2.5 uM incubated for 72 hrs in presence of 50 uM 6TP by alamar blue assay; type: functional; procedure, shortened: as §1
[34] = tested on: REH; experiment: Cytotoxicity against human REH cells assessed as combinational index at 5 uM incubated for 72 hrs in presence of 50 uM 6TP by alamar blue assay; type: functional; procedure, shortened: as §1
[35] = tested on: REH; experiment: Cytotoxicity against human REH cells assessed as cell viability at 2.5 uM incubated for 72 hrs by alamar blue assay (reference value: 0 %); type: functional; details: read-out: Activity; procedure, shortened: as §1
[36] = tested on: REH; experiment: Cytotoxicity against human REH cells assessed as cell viability at 2.5 uM incubated for 72 hrs in presence of 25 uM 6TP by alamar blue assay (reference value: 12.2 %); type: functional; procedure, shortened: as §1
[37] = tested on: MIA PaCa-2; experiment: Cytotoxicity against human MIAPaCa2 cells assessed as combinational index at 2.5 uM incubated for 72 hrs in presence of 200 uM 6TP by alamar blue assay; type: functional; procedure, shortened: as §1
[38] = tested on: REH; experiment: Cytotoxicity against human REH cells assessed as cell viability at 2.5 uM incubated for 72 hrs in presence of 10 uM 6TP by alamar blue assay (reference value: 10.8 %); type: functional; procedure, shortened: as §1
[39] = tested on: MIA PaCa-2; experiment: Cytotoxicity against human MIAPaCa2 cells assessed as cell viability at 5 uM incubated for 72 hrs in presence of 10 uM 6TP by alamar blue assay (reference value: 6.9 %); type: functional; procedure, shortened: as §1
[40] = tested on: REH; experiment: Cytotoxicity against human REH cells assessed as combinational index at 5 uM incubated for 72 hrs in presence of 200 uM 6TP by alamar blue assay; type: functional; procedure, shortened: as §1
[41] = tested on: U-937; experiment: Cytotoxicity against human U937 cells assessed as reduction in cell viability incubated for 72 hrs by alamar blue assay; type: functional, cell-based; details: U-937, 72 h; procedure, shortened: as §3
[42] = tested on: REH; experiment: Cytotoxicity against human REH cells assessed as cell viability at 5 uM incubated for 72 hrs in presence of 25 uM 6TP by alamar blue assay (reference value: 12.2 %); type: functional; procedure, shortened: as §1

COCOc1cc(OC)c(C(=O)/C=C/c2ccccc2)c(OCOC)c1
viability at 5 µM [1]: 9% | CI [2]: 0.67 | IC50 [3]: > 20 µM | Activity [4]: 49.1% | IC50 [5]: 4.2 µM | viability at 5 µM [6]: 16.2% | Activity [7]: 26.1% | CI [8]: 0.51 | CI [9]: 0.72 | CI [10]: 0.55 | CI [11]: 1.36 | CI [12]: 0.67 | Activity [13]: 22.1% | Activity [14]: 16.5% | Activity [15]: 61.2% | Activity [16]: 12.7% | Activity [17]: 18.6% | IC50 [18]: 9.7 µM | CI [19]: 1.36 | Activity [20]: 25.1% | Activity [21]: 40.8% | IC50 [22]: 9.2 µM | CI [23]: 0.19 | CI [24]: 0.81 | CI [25]: 1.06 | Activity [26]: 51% | CI [27]: 0.36 | IC50 [28]: 2.2 µM | CI [29]: 0.63 | Activity [30]: 30% | viability at 2.5 µM [31]: 10.2% | Activity [32]: 51% | CI [33]: 0.79 | CI [34]: 0.84 | viability at 2.5 µM [35]: 8.1% | Activity [36]: 13.5% | CI [37]: 0.31 | Activity [38]: 11.1% | Activity [39]: 25.4% | CI [40]: 0.64 | IC50 [41]: 5.9 µM | Activity [42]: 19.1%
